The results in this text go back to PubChem BioAssay.

Activity calls are given as the source filed them.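 Rule for the calls, unless noted: active = inhibition of the reporter signal at or above 50%; inactive = inhibition below 50%.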

Assay [1] can be described thus: inhibitors of TNFa-induced NFkB p65 translocation, primary screen, imaging, HUVEC, MLSMR starter and 10KST1 sets (AID 438;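 active = inhibition above 20% together with a positive visual image hit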;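 note: compound added about 3h40 before a 20 min TNFalpha stimulation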;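 for inhibition: signal is the nuclear over cytoplasmic p65 intensity ratio per well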). The settings on record: HUVEC TNFa-induced p65 nuclear translocation; cell count: measured here: nuclei count (cytotoxicity indicator), at 2.08 µM; inhibition: at 2 µM, stronger effect = higher value, 0% TNFa-plus-vehicle, 100% no-TNFa wells.
The nature of assay [2]: reduction of polyQ htt aggregates in cells – imaging, exon1htt(103Q)mCFP cells, high-content imaging, primary screen (AID 483;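 active = visual image review flags a hit and inhibition of aggregation exceeds 20%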;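 note: compound exposure lasted 3 days before fixation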;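 for nuclei count: percent of the per-plate median nuclei count of sample wells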). The settings on record: exon1htt(103Q)mCFP cell line, aggregate imaging, at 2 µM; inhibition of aggregation: stronger effect = higher value; nuclei count: measured here: cell count, toxicity.
The nature of assay [3]: endothelial E-selectin expression blockers – imaging, HUVEC, immunofluorescence, MLSMR starter and 10KST1 sets, primary screen (AID 487;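 active = visually confirmed hit in the image check and inhibition above 20%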;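 for inhibition: signal is fraction of cell area covered by stained E-selectin grains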;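 for nuclei count: 100% = median nuclei count of all wells on the same plate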). To be noted: HUVEC TNFalpha-induced E-selectin immunofluorescence imaging, at 2 µM; inhibition: stronger effect = higher value; nuclei count: measured here: cell number, toxicity.
In assay [4] the target is Voltage-gated potassium channel subunit beta-2 (Rattus norvegicus) (UniProt P62483). Put plainly: inhibitors of rat Kvbeta2 reductase activity – biochemical, NADPH fluorescence, primary screen (AID 622;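 active = fluorescence slope higher than the sample average by over 3 SD, cut at about -0.22 in these data, passing the limit was not always enough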;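 note: slope of raw intensity against log time taken from 70 to 1610 s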). To be noted: recombinant KvBeta, 4-cyanobenzaldehyde reduction, at 10 µM, stronger effect = higher value.
Assay [5] has the same target. Put plainly: enhancers of rat Kvbeta2 NADPH turnover – biochemical, NADPH fluorescence, primary screen (AID 623;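 active = NADPH fluorescence slope more negative than the mean of all samples by about 3 SD, 99.7% confidence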;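 note: fluorescence intensity change per second fitted from 20 to 320 s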). To be noted: Recombinant KvBeta, NADPH fluorescence decrease slope, 10 min; at 10 µM; stronger effect = lower value.
Assay [6] concerns the target Muscarinic acetylcholine receptor M4 (Homo sapiens) (UniProt P08173). Put plainly: M4-linked GIRK flux change, two-sided – cell-based, HEK293 M4/GIRK, thallium flux, BTC-AM, M4 allosteric agonist project, primary screen (AID 625;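 active = fluorescence slope after compound addition differing from the mean of all tested samples at 99.7% confidence, mostly higher but some lower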;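 note: thallium influx through GIRK channels coupled to M4 in HEK293 cells with BTC-AM dye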). To be noted: at 10 µM, actives lie on both sides. In short, it runs like this:
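Assay system: HEK293 cells with M4 receptor and GIRK channels / Controls: carbachol and DMSO controls / Schedule: 1 h dye loading, 2 min kinetic read / Technique: kinetic fluorescence with BTC-AM dye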

A short description of assay [7]: blockers of RIG-like receptor reporter activation – cell-based, Sendai virus stimulus, luciferase, 10K MLSCN set, TLR/RLR signaling modifier project, primary screen (AID 602276;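 active = inhibition at or above 50% at 10 µM; inactive = inhibition below 50%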;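 note: firefly luciferase from ISG56 promoter only with Renilla not read in this screen; 0% = Sendai virus plus DMSO and 100% = medium plus DMSO without virus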). To be noted: HEK293 RL24 IRF3 luciferase reporter, at 10 µM, stronger effect = higher value.
Assay [8] is described as follows: TLR3 IRF3 reporter activation blockers – cell-based, poly I:C stimulus, luciferase, 10K MLSCN set, primary screen (AID 602277). The settings on record: HEK293-TLR3 RL24 IRF3 luciferase reporter, at 10 µM, stronger effect = higher value. On the technique in general: Reporter assays use an easily measured gene product as a stand-in for the process of interest.

Chain of Muscarinic acetylcholine receptor M4 (Homo sapiens) (P08173 whole entry, looked up): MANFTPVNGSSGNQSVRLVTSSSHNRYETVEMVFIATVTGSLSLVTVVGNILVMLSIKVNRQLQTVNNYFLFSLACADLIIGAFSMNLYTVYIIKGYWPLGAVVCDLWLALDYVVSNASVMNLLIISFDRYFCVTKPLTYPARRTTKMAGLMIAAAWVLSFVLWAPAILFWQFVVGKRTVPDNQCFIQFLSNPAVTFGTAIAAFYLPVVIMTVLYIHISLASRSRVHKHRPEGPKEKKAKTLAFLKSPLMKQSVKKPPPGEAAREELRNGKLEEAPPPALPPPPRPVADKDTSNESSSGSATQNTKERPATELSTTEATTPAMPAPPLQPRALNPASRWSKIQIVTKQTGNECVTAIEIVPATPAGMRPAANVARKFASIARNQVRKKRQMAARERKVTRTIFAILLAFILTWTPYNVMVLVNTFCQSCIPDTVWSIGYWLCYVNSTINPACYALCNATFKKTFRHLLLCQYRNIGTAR
Chain of Voltage-gated potassium channel subunit beta-2 (Rattus norvegicus) (P62483 whole entry, looked up): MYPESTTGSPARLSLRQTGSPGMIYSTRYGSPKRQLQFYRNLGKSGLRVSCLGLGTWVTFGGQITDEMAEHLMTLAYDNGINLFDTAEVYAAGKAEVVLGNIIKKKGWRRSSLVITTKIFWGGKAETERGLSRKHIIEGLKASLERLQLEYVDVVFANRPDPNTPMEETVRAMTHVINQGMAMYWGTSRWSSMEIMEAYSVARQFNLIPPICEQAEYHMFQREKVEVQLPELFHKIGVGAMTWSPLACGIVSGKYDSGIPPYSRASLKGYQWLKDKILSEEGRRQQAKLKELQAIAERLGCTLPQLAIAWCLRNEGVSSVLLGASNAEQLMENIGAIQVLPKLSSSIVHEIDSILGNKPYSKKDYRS

On to `COc1ccccc1C(=O)Nc1ccc(S(=O)(=O)N2CCOCC2)cc1`, for which the cell count in assay [1] stood at 353. The inhibition in assay [1] was -6% (inactive); in assay [3] it was -85.7% (inactive); in assay [7], 10.8% (inactive); in assay [8], 0.189% (inactive). In addition, the inhibition of aggregation in assay [2] is 21.1% (inactive). Also, the nuclei count is 61.9% in assay [2] and 105% in assay [3]. Also, the fluorescence slope in assay [4] is -0.571 (inactive); in assay [6], 0.00422 (inactive). Further, the NADPH fluorescence slope in assay [5] was -5.6e-05 (inactive).
For the compound `C/C(Cl)=C\Cn1c(NCCc2ccccc2)nc2c1c(=O)n(C)c(=O)n2C`, the cell count in assay [1] turned out to be 636. In addition, the inhibition was -7.8% (inactive) in assay [1], 6.4% (inactive) in assay [3], 12.1% (inactive) in assay [7] and 2.85% (inactive) in assay [8]. Besides, in assay [2], the inhibition of aggregation was 29.8% (inactive). For the same compound, the nuclei count was 84.6% in assay [2] and 96.4% in assay [3]. Further, the values for the fluorescence slope in assay [4] and in assay [6] were -0.286 (inactive) and 0.00523 (inactive), respectively. The NADPH fluorescence slope in assay [5] is -2.8e-05 (inactive).
As for `Cc1cc(S(=O)(=O)NC2CCCCC2)ccc1OCC(=O)NCc1ccccn1`, the cell count in assay [1] worked out at 346. Further, the inhibition in assay [1] is -8.6% (inactive); in assay [3], -70.2% (inactive); in assay [7], 20.7% (inactive); in assay [8], 34% (inactive). For the same compound, the inhibition of aggregation in assay [2] was 7.8% (inactive). Also, the nuclei count in assay [2] was determined as 96.4%; in assay [3], 106%. Besides, the fluorescence slope is -0.607 (inactive) in assay [4] and 0.0059 (inactive) in assay [6]. Moreover, the NADPH fluorescence slope in assay [5] was 5.7e-06 (inactive).
As to `COc1ccc(C)cc1-n1nnnc1SCC(=O)NC(=O)NCc1ccco1`, the cell count in assay [1] worked out at 180. Further, the inhibition in assay [1] was -9.6% (inactive); in assay [3], 8.9% (inactive); in assay [7], 16.7% (inactive); in assay [8], 16% (inactive). In addition, the inhibition of aggregation in assay [2] is 25% (inactive). In addition, the nuclei count in assay [2] stood at 65.2%; in assay [3] it was 90.6%. Besides, the fluorescence slope was -0.57 (inactive) in assay [4] and 0.00596 (inactive) in assay [6]. For the same compound, the NADPH fluorescence slope in assay [5] was -1.3e-05 (inactive).
As to `Cc1ccc(OC(=O)CCc2c(C)nc3ncnn3c2C)cc1`, the cell count in assay [1] stood at 634. The inhibition in assay [1] was -10.5% (inactive); in assay [3] it was -84.1% (inactive); in assay [7] it was 0.226% (inactive); in assay [8], 8.51% (inactive). The inhibition of aggregation in assay [2] is 18.7% (inactive). In addition, the nuclei count was 130% in assay [2] and 112% in assay [3]. For the same compound, the values for the fluorescence slope in assay [4] and in assay [6] were -0.551 (inactive) and 0.00538 (inactive), respectively. In assay [5], the NADPH fluorescence slope is 9.9e-06 (inactive).
Consider `Cc1ccc(NC(=O)c2oc3ccc(S(=O)(=O)N4CCOCC4)cc3c2C)cc1C`, for which the cell count in assay [1] stood at 357. Besides, the inhibition in assay [1] was -20.4% (inactive); in assay [3] it was -98.4% (inactive); in assay [7] it was 11% (inactive); in assay [8], 13.9% (inactive). Moreover, in assay [2], the inhibition of aggregation was -20.5% (inactive). In addition, the nuclei count in assay [2] came out at 109%; in assay [3], 133%. Also, the fluorescence slope in assay [4] is -0.278 (inactive); in assay [6] it was 0.00768 (inactive). The NADPH fluorescence slope in assay [5] is 2.2e-05 (inactive).
For `CCOC(=O)c1c(C)oc2ccc(O)c(CN(C)C)c12`, the cell count in assay [1] was 663. The inhibition is 1.9% (inactive) in assay [1], -211% (inactive) in assay [3], 8.53% (inactive) in assay [7] and 20% (inactive) in assay [8]. Also, in assay [2], the inhibition of aggregation is 16.5% (inactive). Besides, the nuclei count came to 105% in assay [2] and 108% in assay [3]. The results for the fluorescence slope in assay [4] and in assay [6] were -0.551 (inactive) and 0.00733 (inactive), respectively. In assay [5], the NADPH fluorescence slope is -6.7e-06 (inactive).
On to `O=C(c1ccco1)N1CCN(C(=O)C2CCN(S(=O)(=O)c3cccc4nsnc34)CC2)CC1`, for which the cell count in assay [1] came out at 549. The inhibition in assay [1] was 9.4% (inactive); in assay [3] it was 8.2% (inactive); in assay [7], 8.36% (inactive); in assay [8], 18.1% (inactive). The inhibition of aggregation in assay [2] was 5.1% (inactive). In addition, the nuclei count worked out at 104% in assay [2] and 96.4% in assay [3]. Further, the fluorescence slope in assay [4] is -0.468 (inactive); in assay [6], 0.00637 (inactive). Moreover, the NADPH fluorescence slope in assay [5] is 0.000197 (inactive).
Consider `CC(=O)Nc1cccc(NC(=O)CSc2nnnn2C(C)C)c1`, for which the cell count in assay [1] amounted to 638. Moreover, the inhibition is 1.6% (inactive) in assay [1], -46.4% (inactive) in assay [3], 12.9% (inactive) in assay [7] and 12.5% (inactive) in assay [8]. The inhibition of aggregation in assay [2] is 13.7% (inactive). The figures for the nuclei count in assay [2] and in assay [3] were 62.3% and 120%, respectively. The fluorescence slope was -0.436 (inactive) in assay [4] and 0.00495 (inactive) in assay [6]. In assay [5], the NADPH fluorescence slope is -2.6e-05 (inactive).
Take `CCC(C)OC(=O)n1ccc(C(=O)Nc2nccs2)n1` (centres undefined): the cell count in assay [1] was found to be 604. For the same compound, the inhibition in assay [1] is -8.2% (inactive); in assay [3], -79.6% (inactive); in assay [7] it was -5.02% (inactive); in assay [8], -27.4% (inactive). In addition, the inhibition of aggregation in assay [2] was 8.2% (inactive). Moreover, the nuclei count in assay [2] worked out at 95%; in assay [3], 131%. In addition, the fluorescence slope in assay [4] was -0.575 (inactive); in assay [6], 0.00527 (inactive). The NADPH fluorescence slope in assay [5] was -1.9e-05 (inactive).
As to `Cc1n[nH]c(C)c1S(=O)(=O)Nc1ccc2c(c1)OCCO2`, the cell count in assay [1] stood at 328. In addition, the inhibition is 8.9% (inactive) in assay [1], 10.4% (inactive) in assay [3], 26.7% (inactive) in assay [7] and 33.7% (inactive) in assay [8]. In addition, in assay [2], the inhibition of aggregation was 29.5% (inactive). Also, the nuclei count in assay [2] was determined as 91.5%; in assay [3], 84.4%. The fluorescence slope was -0.469 (inactive) in assay [4] and 0.0057 (inactive) in assay [6]. In addition, in assay [5], the NADPH fluorescence slope is 4.4e-05 (inactive).
Take `COc1ccc(OC)c(S(=O)(=O)Nc2ccc(C(N)=O)cc2)c1`: the cell count in assay [1] is 684. Besides, the inhibition is -2.6% (inactive) in assay [1], -57% (inactive) in assay [3], 18.4% (inactive) in assay [7] and 23.9% (inactive) in assay [8]. In assay [2], the inhibition of aggregation is -13.7% (inactive). The values for the nuclei count in assay [2] and in assay [3] were 107% and 113%, respectively. Moreover, the fluorescence slope in assay [4] was -0.519 (inactive); in assay [6], 0.00432 (inactive). In addition, the NADPH fluorescence slope in assay [5] is -0.000185 (inactive).
As for `CC(C)(C)c1cc(C(=S)N2CCN(CCO)CC2)cc(C(C)(C)C)c1O`, in assay [1], the cell count was 667. The inhibition in assay [1] was -1.4% (inactive); in assay [3], -150% (inactive); in assay [7], 24.4% (inactive); in assay [8], 29.9% (inactive). Also, the inhibition of aggregation in assay [2] was 10.4% (inactive). Also, the nuclei count in assay [2] came to 105%; in assay [3], 128%. Besides, the fluorescence slope is -0.534 (inactive) in assay [4] and 0.00566 (inactive) in assay [6]. Besides, the NADPH fluorescence slope in assay [5] was -4.4e-05 (inactive).
For the compound `Cn1c(=O)n(C)c2cc(CNc3ccc(N4CCOCC4)c(C(=O)O)c3)ccc21`, the cell count in assay [1] turned out to be 350. The inhibition in assay [1] was -0.2% (inactive); in assay [3], -9.8% (inactive); in assay [7], 13.1% (inactive); in assay [8], 5.3% (inactive). In assay [2], the inhibition of aggregation was 3% (inactive). The nuclei count in assay [2] was found to be 107%; in assay [3], 110%. The fluorescence slope in assay [4] is -0.423 (inactive); in assay [6], 0.00799 (inactive). Further, the NADPH fluorescence slope in assay [5] was 0.00012 (inactive).

One may read the inhibition as the change of the read-out against control, counted positive when it falls.
